The source made the active and inactive calls. The calls are words filed in the database; no cut-off is given here.
Assays:
[1] = biological target: T1, Polyamine deacetylase HDAC10 (Homo sapiens, UniProt Q969S8); experiment: Inhibition of HDAC10 (unknown origin) using Ac-ArgThr- Lys(Ac)Lys(Ac)-AMC as substrate preincubated for 5 mins followed by substrate addition and measured after 60 mins by fluorescence based assay
T1 sequence (Q969S8 whole entry): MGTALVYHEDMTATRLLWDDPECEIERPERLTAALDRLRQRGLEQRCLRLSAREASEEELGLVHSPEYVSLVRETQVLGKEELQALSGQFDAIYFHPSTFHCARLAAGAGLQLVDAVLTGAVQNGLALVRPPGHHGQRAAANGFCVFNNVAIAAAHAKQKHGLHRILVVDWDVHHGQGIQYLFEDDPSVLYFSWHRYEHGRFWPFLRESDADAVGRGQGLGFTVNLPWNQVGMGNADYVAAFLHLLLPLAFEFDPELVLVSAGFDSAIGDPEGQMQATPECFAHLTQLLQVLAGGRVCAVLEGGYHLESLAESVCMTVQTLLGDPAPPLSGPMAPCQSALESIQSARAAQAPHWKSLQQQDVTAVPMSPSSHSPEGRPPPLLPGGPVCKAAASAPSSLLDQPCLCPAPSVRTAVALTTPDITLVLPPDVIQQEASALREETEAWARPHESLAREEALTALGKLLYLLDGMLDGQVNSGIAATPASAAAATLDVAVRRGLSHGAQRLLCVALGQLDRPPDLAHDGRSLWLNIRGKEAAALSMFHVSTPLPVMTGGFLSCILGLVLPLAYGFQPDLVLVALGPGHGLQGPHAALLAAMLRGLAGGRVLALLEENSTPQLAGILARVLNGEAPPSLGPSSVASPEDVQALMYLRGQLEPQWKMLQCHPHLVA

Homo sapiens [2] = species on record: Homo sapiens; experiment: Selectivity ratio of IC50 for HDAC1 (unknown origin) to IC50 for HDAC6 (unknown origin)
Method in brief: (§1)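 Each isoform's IC50 comes from a dose–effect curve in an HDAC isoform inhibition panel, with replicates n ≥ 2. The ratio is that isoform's IC50 divided by the HDAC6 IC50.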

Homo sapiens [3] = species on record: Homo sapiens; experiment: Selectivity ratio of IC50 for HDAC11 (unknown origin) to IC50 for HDAC6 (unknown origin); method in brief: as §1
[4] = biological target: T2, Protein deacetylase HDAC6 (Homo sapiens, UniProt Q9UBN7); experiment: Inhibition of HDAC6 (unknown origin) using Ac-LeuGlyLys(Ac)-AMC as substrate preincubated for 5 mins followed by substrate addition and measured after 60 mins by fluorescence based assay
T2 sequence (Q9UBN7 whole entry): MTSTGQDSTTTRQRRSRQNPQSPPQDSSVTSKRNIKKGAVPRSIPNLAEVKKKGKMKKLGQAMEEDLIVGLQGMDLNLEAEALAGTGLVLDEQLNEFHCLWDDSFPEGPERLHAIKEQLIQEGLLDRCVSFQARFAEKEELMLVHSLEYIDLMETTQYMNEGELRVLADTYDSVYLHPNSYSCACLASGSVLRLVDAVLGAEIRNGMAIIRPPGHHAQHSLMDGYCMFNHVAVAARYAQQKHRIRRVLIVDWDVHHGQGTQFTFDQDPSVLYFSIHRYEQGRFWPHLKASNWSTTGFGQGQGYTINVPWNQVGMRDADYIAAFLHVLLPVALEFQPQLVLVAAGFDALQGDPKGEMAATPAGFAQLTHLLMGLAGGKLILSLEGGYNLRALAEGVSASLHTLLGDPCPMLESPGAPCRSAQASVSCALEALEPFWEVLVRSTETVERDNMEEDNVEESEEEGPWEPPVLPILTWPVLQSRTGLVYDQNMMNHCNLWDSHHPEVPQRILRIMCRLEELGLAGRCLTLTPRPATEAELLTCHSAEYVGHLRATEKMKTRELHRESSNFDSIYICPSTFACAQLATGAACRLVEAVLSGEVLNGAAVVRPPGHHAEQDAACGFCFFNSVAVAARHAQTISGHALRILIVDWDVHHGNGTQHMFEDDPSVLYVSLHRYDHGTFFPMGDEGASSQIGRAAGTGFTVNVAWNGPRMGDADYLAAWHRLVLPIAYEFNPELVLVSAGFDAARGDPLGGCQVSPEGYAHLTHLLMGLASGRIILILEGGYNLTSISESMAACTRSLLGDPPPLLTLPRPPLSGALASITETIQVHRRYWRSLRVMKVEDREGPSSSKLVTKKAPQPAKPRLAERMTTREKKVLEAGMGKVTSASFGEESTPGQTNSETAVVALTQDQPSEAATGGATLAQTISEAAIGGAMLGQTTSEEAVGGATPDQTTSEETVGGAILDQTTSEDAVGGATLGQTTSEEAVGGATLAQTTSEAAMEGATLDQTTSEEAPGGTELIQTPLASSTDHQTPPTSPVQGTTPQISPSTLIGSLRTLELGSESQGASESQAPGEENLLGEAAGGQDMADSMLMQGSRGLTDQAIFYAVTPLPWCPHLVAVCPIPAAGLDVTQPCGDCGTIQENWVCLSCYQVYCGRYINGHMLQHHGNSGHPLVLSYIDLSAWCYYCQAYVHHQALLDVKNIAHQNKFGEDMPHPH

[5] = biological target: Histone deacetylase (Homo sapiens) (UniProt Q13547+O15379+Q9UBN7+Q92769+Q9UQL6+Q8WUI4+Q9BY41+Q96DB2+P56524+Q9UKV0+Q969S8); details: at 0.08 to 1.6 µM
HL-60 [6] = experiment: Induction of cell cycle arrest in human HL60 cells assessed as accumulation of cells at subG1 phase at 0.25 to 0.45 uM incubated for 48 hrs by PI staining based flow cytometric analysis; format: functional
Method in brief: (§2)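 PI staining of HL-60 cells, with DMSO-treated cells as control, used to read cell-cycle phase distribution including G1 and subG1 fractions. Mean ± SD of at least three independent experiments.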

Homo sapiens [7] = species on record: Homo sapiens; experiment: Selectivity ratio of IC50 for HDAC2 (unknown origin) to IC50 for HDAC6 (unknown origin); method in brief: as §1
HL-60 [8] = experiment: Induction of cell cycle arrest in human HL60 cells assessed as accumulation of cells at G1 phase at 0.25 to 0.45 uM incubated for 48 hrs by PI staining based flow cytometric analysis; format: functional; method in brief: as §2
HL-60 [9] = experiment: Induction of apoptosis in human in human HL60 cells assessed as increase in caspase 3 activation at 0.25 to 0.75 uM using […] as substrate preincubated for 24 to 48 hrs followed by substrate addition and measured after 1.5 hrs by fluorescence based assay; format: functional, cell-based
Method in brief: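 HL-60 cells exposed to 0.25, 0.45 and 0.75 μM for 24 and 48 h, with untreated cells as control; activated caspase 3 measured. Mean ± SD of at least three independent experiments; significance versus untreated control set at p < 0.05.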

Homo sapiens [10] = species on record: Homo sapiens; experiment: Selectivity ratio of IC50 for HDAC8 (unknown origin) to IC50 for HDAC6 (unknown origin); method in brief: as §1
Homo sapiens [11] = species on record: Homo sapiens; experiment: Selectivity ratio of IC50 for HDAC9 (unknown origin) to IC50 for HDAC6 (unknown origin); method in brief: as §1
Homo sapiens [12] = species on record: Homo sapiens; experiment: Selectivity ratio of IC50 for HDAC3 (unknown origin) to IC50 for HDAC6 (unknown origin); method in brief: as §1
Homo sapiens [13] = species on record: Homo sapiens; experiment: Selectivity ratio of IC50 for HDAC4 (unknown origin) to IC50 for HDAC6 (unknown origin); method in brief: as §1

IC50 [1] [nM]	Ratio IC50 (Homo sapiens [2])	Ratio IC50 (Homo sapiens [3])	IC50 [4] [nM]	inhibition [5]	Ratio IC50 (Homo sapiens [7])	Ratio IC50 (Homo sapiens [10])	Ratio IC50 (Homo sapiens [11])	Ratio IC50 (Homo sapiens [12])	Ratio IC50 (Homo sapiens [13])	SMILES	Activity (HL-60 [6])	Activity (HL-60 [8])	Activity (HL-60 [9])
164	218	> 20000	4.4	Active	63	> 20000	> 20000	53	> 20000	Cc1ccc(CN2C(=O)N(c3ccc(Cl)cc3)C(=O)C2CCC(=O)Nc2ccc(C(=O)NO)cc2)cc1 (centres undefined)	Active	Active	Active
114	–	–	7.6	–	–	–	–	–	–	O=C(CCC1C(=O)N(c2ccc(Cl)cc2)C(=O)N1Cc1ccccc1)Nc1ccc(C(=O)NO)cc1 (centres undefined)	–	–	–
268	–	–	9.7	–	–	–	–	–	–	O=C(CCC1C(=O)N(c2ccc(Cl)cc2)C(=O)N1Cc1ccc(Br)cc1)Nc1ccc(C(=O)NO)cc1 (centres undefined)	Active	Active	–
